Test results: ChEMBL document CHEMBL2380245, “Synthesis and evaluation of 2,3-dinorprostaglandins: Dinor-PGD1 and 13-epi-dinor-PGD1 are peroxisome proliferator-activated receptor α/γ dual agonists” (Bioorg Med Chem Lett, 2013)
Activity calls are given as the source filed them.

How the values were obtained:
Format in all cases: cell-based
[1] = molecular target: T1, Peroxisome proliferator-activated receptor delta (Homo sapiens) (UniProt Q03181); test: Agonist activity at PPARdelta (unknown origin) transfected in HEK293 cells at 10 uM by luciferase reporter gene assay
T1 sequence (whole entry): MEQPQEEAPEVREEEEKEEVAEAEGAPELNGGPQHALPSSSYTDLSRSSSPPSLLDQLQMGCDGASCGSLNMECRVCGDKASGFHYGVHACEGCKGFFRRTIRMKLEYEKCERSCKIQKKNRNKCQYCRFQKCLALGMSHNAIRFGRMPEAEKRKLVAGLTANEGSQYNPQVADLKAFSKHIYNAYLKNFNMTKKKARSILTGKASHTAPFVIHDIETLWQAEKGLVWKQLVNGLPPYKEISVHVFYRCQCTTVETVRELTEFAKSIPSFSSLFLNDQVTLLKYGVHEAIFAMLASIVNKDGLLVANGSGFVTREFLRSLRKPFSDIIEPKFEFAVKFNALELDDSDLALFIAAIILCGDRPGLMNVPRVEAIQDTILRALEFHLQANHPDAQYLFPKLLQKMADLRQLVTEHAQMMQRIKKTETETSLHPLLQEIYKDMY

[2] = molecular target: T2, Peroxisome proliferator-activated receptor gamma (Homo sapiens) (UniProt P37231); test: Agonist activity at PPARgamma (unknown origin) transfected in HEK293 cells at 10 uM by luciferase reporter gene assay
T2 sequence (whole entry): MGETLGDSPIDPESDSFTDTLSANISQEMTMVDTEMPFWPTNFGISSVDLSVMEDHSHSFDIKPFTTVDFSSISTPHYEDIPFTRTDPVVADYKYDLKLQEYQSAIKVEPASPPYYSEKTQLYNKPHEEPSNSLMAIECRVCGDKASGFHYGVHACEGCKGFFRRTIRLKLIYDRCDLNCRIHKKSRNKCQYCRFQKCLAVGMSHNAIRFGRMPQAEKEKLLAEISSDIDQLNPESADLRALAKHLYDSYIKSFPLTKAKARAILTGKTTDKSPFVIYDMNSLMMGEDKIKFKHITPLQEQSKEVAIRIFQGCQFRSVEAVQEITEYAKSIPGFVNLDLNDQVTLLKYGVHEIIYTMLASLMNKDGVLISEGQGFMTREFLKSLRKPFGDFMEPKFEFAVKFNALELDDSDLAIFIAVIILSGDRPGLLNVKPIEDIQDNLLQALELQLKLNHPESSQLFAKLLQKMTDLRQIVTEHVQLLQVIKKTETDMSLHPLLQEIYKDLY
Summary of the method: (§1)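 Luciferase PPAR reporter assay in transfected HEK293 cells, run following a previously reported protocol. Each receptor was tested alongside a subtype-selective reference agonist as control: PPARα at 10 µM, PPARδ at 100 nM and PPARγ at 10 µM.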

[3] = molecular target: T3, Peroxisome proliferator-activated receptor alpha (Homo sapiens) (UniProt Q07869); test: Agonist activity at PPARalpha (unknown origin) transfected in HEK293 cells at 10 uM by luciferase reporter gene assay; summary of the method: as §1
T3 sequence (whole entry): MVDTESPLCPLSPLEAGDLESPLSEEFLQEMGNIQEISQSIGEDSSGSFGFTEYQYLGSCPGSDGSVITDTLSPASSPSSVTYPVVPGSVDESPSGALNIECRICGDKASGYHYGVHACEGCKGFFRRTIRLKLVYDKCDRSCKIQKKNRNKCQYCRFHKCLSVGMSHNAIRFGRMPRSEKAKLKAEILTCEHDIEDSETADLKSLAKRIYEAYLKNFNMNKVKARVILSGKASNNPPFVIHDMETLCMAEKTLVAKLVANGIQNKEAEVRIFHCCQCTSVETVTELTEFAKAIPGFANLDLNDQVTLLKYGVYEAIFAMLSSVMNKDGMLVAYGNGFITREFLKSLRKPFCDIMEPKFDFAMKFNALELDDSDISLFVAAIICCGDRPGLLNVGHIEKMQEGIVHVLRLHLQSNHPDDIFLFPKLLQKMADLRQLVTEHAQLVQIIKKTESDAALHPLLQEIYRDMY

[4] = molecular target: T2, Peroxisome proliferator-activated receptor gamma (Homo sapiens); test: Agonist activity at PPARgamma (unknown origin) transfected in HEK293 cells at 1 to 30 uM by luciferase reporter gene assay
[5] = molecular target: T3, Peroxisome proliferator-activated receptor alpha (Homo sapiens); test: Agonist activity at PPARalpha (unknown origin) transfected in HEK293 cells at 1 to 30 uM by luciferase reporter gene assay

Measured: Activity

CC1(COc2ccc(CC3SC(=O)NC3=O)cc2)CCCCC1 (stereo not given)
active: [1] | [2] | [3]

CC(C)(Oc1ccc(C(=O)c2ccc(Cl)cc2)cc1)C(=O)O
active: [1] | [2] | [3]

CCCCC[C@H](O)/C=C/[C@H]1C(=O)C[C@H](O)[C@@H]1CCCCC(=O)O
active: [4] | [5] | [3]

CCCCC/C=C/C=C1/C(=O)C=C[C@@H]1CCCCC(=O)O
active: [1] | [2] | [3]

CCCCC[C@@H](O)/C=C/[C@H]1C(=O)C[C@H](O)[C@@H]1CCCCC(=O)O
active: [4] | [5] | [3]

CCCCC[C@H](O)/C=C/[C@H]1C(=O)C[C@H](O)[C@@H]1C/C=C\CCCC(=O)O
active: [4] | [5] | [1] | [2] | [3]
